HTRA1 inhibitor: blocks human HTRA1 serine peptidase | recombinant HTRA1, FP-rhodamine activity-based probe, fluorescence polarization | inhibition, % at 5.96 µM | 0.5% of 340,000 active | AID 504803; in the data active means inhibition above about 36%
PRMT1 inh: blocks human protein arginine methyltransferase 1 | AID 652257 | Q99873 | inhibition, % at 2.79 µM | recombinant PRMT1, activity-based probe fluorescence polarization | 1.3% of 370,000 active;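 active means inhibition above about 21% made by adding two undisclosed values, limit read from the data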
ABHD4 inh: inhibits mouse alpha/beta hydrolase domain 4; Q8VD66; purified mABHD4, FP-Rh probe fluorescence polarization; inhibition, % at 8.92 µM; 0.54% of 370,000 active; AID 720543;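 active means inhibition exceeding the mean over every tested compound plus 3 SD, cut at about 30% in these data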
Target sequence (Q8VD66 whole entry, looked up, the tested form may be a part): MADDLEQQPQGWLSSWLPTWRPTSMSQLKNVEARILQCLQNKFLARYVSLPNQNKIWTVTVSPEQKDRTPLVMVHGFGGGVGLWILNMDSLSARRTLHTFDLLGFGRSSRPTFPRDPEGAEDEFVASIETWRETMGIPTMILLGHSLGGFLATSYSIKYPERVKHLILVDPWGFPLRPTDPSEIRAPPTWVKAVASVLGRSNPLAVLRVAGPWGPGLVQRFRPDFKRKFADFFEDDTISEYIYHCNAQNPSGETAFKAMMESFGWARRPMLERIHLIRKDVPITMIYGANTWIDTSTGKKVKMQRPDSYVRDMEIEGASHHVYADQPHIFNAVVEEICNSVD
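assay system = mABHD4 protein | compound dosing = single nominal dose of 8.92 µM, 0.89% DMSO final | read-out basis = percent inhibition of probe binding, normalized to plate controls | schedule = Enzyme–compound pre-incubation 45 min, then probe 60 min, both 25 °C | detection = fluorescence polarization, excitation 525 nm, emission 598 nm, BODIPY TMR filters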
TCR CD3 inh: blocks the human TCR-CD3 interaction; TAMRA-labeled TCR probe fluorescence, biochemical; inhibition, % at 9.4 µM; 0.37% of 360,000 active; in the data active means inhibition above about 19%;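 further: recombinant mutant TCR 2C K166C tagged with TAMRA read by polarization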
SIAE inh: human SIAE inhibition, primary screen; Q9HAT2; SIAE FP-Rh probe binding, fluorescence polarization; inhibition, % at 9.66 µM; 0.69% of 370,000 active;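 active means inhibition above a cutoff: mean of compounds within the control limits plus 3 SD of those, cut at about 17% in these data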
PRMT1 inh conf: confirmation of human PRMT1 inhibitors. 42% of 3,300 active. shares compounds with PRMT1 inh. recombinant His-PRMT1, activity-based probe fluorescence polarization. inhibition, % at 2.79 µM;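 active means mean inhibition across replicates above the hit cutoff derived for the earlier primary screen, cut at about 22% in these data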
Numbers stand for hits; - = inactive; . = no result shown. Only some compounds are listed: those with a hit (about 2.7% of all), similar ones and a draw of the others.

SMILES	HTRA1 inhibitor	PRMT1 inh	ABHD4 inh	TCR CD3 inh	SIAE inh	PRMT1 inh conf
Cc1cccc(N2C(=O)C=CC2=O)c1	-	71	-	-	-	88
COc1cc(N)c(Cl)cc1C(=O)OCC(=O)NCC1CCCO1 (centres undefined)	-	-	-	-	-	.
CC(=Nc1ccccc1)C1=C(O)COC1=O	-	-	-	-	-	.
Cc1ccc([C@@H]2C[C@H]3[C@@H](CN2S(=O)(=O)c2ccc(Cl)cc2)C(=O)C[C@@H](c2ccc(C)cc2)N3S(=O)(=O)c2ccc(Cl)cc2)cc1	-	-	-	-	-	.
O=C(CCc1ccccc1)NNC(=O)c1ccncc1	-	-	-	-	-	.
Cn1nc([N+](=O)[O-])nc1Oc1ccc(C(C)(C)C)cc1	-	-	-	-	-	.
CCCCNC(=O)C[C@@H]1C(=O)N(CCc2ccc(Cl)cc2)/C2=C/CCCCC[C@@]21C(=O)OCC	.	-	-	.	-	.
O=C(OCC(=O)C12CC3CC(CC(C3)C1)C2)c1ccc(O)cc1	-	56	-	-	-	-
O=C(COC(=O)c1ccc2ncsc2c1)NC(=O)c1ccccc1	-	27	-	-	-	-
CCOC(=O)C1=C(N)Oc2cc(C)[nH]c(=O)c2C1c1ccncc1 (centres undefined)	-	-	-	-	-	.
CC1(C)OC(=O)C2=C(CC(CCc3ccccc3)OC2c2cccc(C(F)(F)F)c2)O1 (centres undefined)	.	-	-	-	-	.
O=S(=O)([N-]c1nc2ccccc2nc1-[n+]1ccccc1)c1ccccc1	-	-	-	-	-	.
CC(=O)c1c(C)[nH]c(=S)c(C#N)c1-c1ccc(Cl)cc1	.	-	-	-	-	.
CCC(=O)NNc1nc2c(F)cccc2s1	-	49	-	-	-	-
CCC12OC(=N)C(C#N)(C1C)C(C#N)(C#N)C(c1ccccc1)O2 (centres undefined)	-	28	-	-	-	30
O=C(NC(=S)Nc1cccc(S(=O)(=O)NC2=NCCC2)c1)c1cc(-c2ccco2)nc2ccccc12	-	32	-	-	-	-
CCOc1ccccc1C(C(=O)NC1CCCCC1)N(C(=O)c1csnn1)C1CC1 (centres undefined)	-	-	-	-	-	.
Cc1ccc(NC(=O)C2=NNC(=O)CC2)cc1S(=O)(=O)Nc1ccc(SC(F)F)cc1	-	27	-	-	-	-
N#CCc1c(C#N)c(N)nc(N2CCN(c3ccc(F)cc3)CC2)c1C#N	-	-	-	-	-	.
COc1ccccc1C(=O)NNC(=O)c1ccc(Br)o1	-	-	-	-	-	.
COC(=O)CN(C#N)c1nc(NCc2ccccc2)nc(OC)n1	-	64	-	-	-	-
CNC(=O)c1nnsc1S(=O)(=O)c1ccc(Cl)cc1	-	78	-	-	-	72
O=C1C=CC(=O)N1c1ccc2ccccc2c1	-	70	-	-	-	90
COc1ccc(C2SCCN2C(=S)Nc2ccc(F)cc2)cc1 (centres undefined)	-	58	-	-	-	-
COc1ccc(NC2CCCN(C(=O)c3cc(CC(C)C)nc(N)n3)C2)cc1 (centres undefined)	-	-	-	-	-	.
SMILES	HTRA1 inhibitor	PRMT1 inh	ABHD4 inh	TCR CD3 inh	SIAE inh	PRMT1 inh conf
CCn1c(SCC(=O)Nc2ccc(C)cc2)nnc1-c1ccccn1	-	-	-	-	-	.
CCN1CCN(S(=O)(=O)c2ccc(OC)c(NC(=O)c3ccccc3F)c2)CC1	-	-	-	-	-	.
N#CCc1c(C#N)c(N)nc(Nc2ccccc2)c1C#N	-	40.3	-	-	-	-
Cc1cc(Br)cn2c(Cc3ccsc3)c(-c3ccccc3)nc12	.	-	-	-	-	.
CC(=O)c1c(C)[nH]c(C(=O)OCC(=O)NNC(=O)c2ccc([N+](=O)[O-])cc2)c1C	-	-	-	-	-	.
O=C(CSC1=NCCN1)Nc1ccccc1[N+](=O)[O-]	-	55	-	-	-	-
CC(C)(C)OC(=O)NCC12C=CC(O1)C1C(=O)N(Cc3ccccc3)C(=O)C12 (centres undefined)	-	47	-	-	-	-
CCC(C)Sc1ccc(-c2nc3ccc(C)cn3c2NC2CCCCC2)cc1 (centres undefined)	-	.	.	.	.	.
CCN(CC(=O)NCc1cccs1)CC(=O)Nc1cccc(S(N)(=O)=O)c1	-	44	-	-	-	-

Compound activity as filed in PubChem.
